Bioassay records as filed in PubChem BioAssay.
Compounds with a hit are over-represented: about 0.96% of the library has one in this group of screens.
T cell HTS – modulators of CD8 T cell-vesicle binding, primary screen, mouse 2C CD8+ T cells, flow cytometry; 2C CD8+ T cell-vesicle binding; hits give low values; response (vesicle binding), % at 7 µM; 0.068% of 330,000 active;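 active means response, share of CD8 T cells binding vesicles, and their 90th percentile fluorescence all below set limits, cut at about 80% in these data, passing the limit was not always enough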;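 further: values below 100% mean blocked vesicle binding to the CD8+ T cells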
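Assay system: 2C TCR transgenic mouse naive CD8+ T cells, MACS-purified | Read-out: CD8+ gate FL2 mean fluorescence as % of same-row positive control | Signal: High-throughput flow cytometry with anti-B7-1 and anti-CD8 staining | Timing: Binding step 1.5 h, 37 °C, antibody labelling 20 min, ice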
LAP4-GFP MLPCN – modulators of LAP4-GFP expression in yeast, primary screen, S. cerevisiae, multiplex flow cytometry, MLPCN library. 3 h; median GFP as percent of DMSO wells. GFP response vs DMSO, % at 10 µM. 0.34% of 320,000 active;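 active means GFP response vs DMSO above a set limit, about the screen mean plus 3 SD, cut at about 150% in these data; inconclusive means under 70 cell events counted for the yeast strain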
RPL19A TOR yeast – RPL19A-GFP expression modulators in yeast, primary screen, cell-based, S. cerevisiae, multiplex flow cytometry, MLPCN; S. cerevisiae RPL19A-GFP strain, 3 h; hits give low values; percent response vs DMSO, % at 10 µM; 0.3% of 330,000 active; AID 2025, 2009;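 active means percent response vs DMSO below 50%; inconclusive means fewer than 70 events counted for the yeast strain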;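 further: median channel GFP fluorescence of the barcoded RPL19A-GFP strain; ratio of sample median GFP to plate DMSO average so 100% = DMSO; lower means less RPL19A-GFP as with rapamycin TOR inhibition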
CIT2 TOR yeast – modulators of CIT2-GFP expression in yeast, primary screen, S. cerevisiae, GFP fusion, multiplex flow cytometry, MLPCN library | S. cerevisiae CIT2-GFP strain, 3 h; 100 means same as DMSO wells | GFP response vs DMSO, % at 10 µM | 0.065% of 320,000 active | AID 2029, 2009;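 active means GFP response relative to DMSO above a set limit, near the screen mean plus 3 SD, cut at about 150% in these data; inconclusive means Fewer than 70 cells measured for a yeast strain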;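 further: ratio of well median GFP fluorescence to mean of DMSO wells on the plate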
AGP1-GFP MLPCN – modulators of AGP1-GFP expression in yeast TOR pathway, primary screen, cell-based, multiplex flow cytometry, S. cerevisiae, MLPCN library; 3 h; GFP as percent of DMSO wells; GFP response vs DMSO, % at 10 µM; 0.02% of 320,000 active;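 active means GFP response relative to DMSO above a set limit, near screen average plus 3 SD, cut at about 150% in these data; inconclusive means fewer than 70 cells counted for the yeast strain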;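 further: median GFP channel fluorescence of the gated AGP1 strain per well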
MEP2 TOR yeast – modulators of MEP2-GFP levels in yeast, primary screen, S. cerevisiae, multiplex flow cytometry, MLPCN library. S. cerevisiae MEP2-GFP strain, 3 h; 100% = DMSO control level. GFP response vs DMSO, % at 10 µM. 0.51% of 330,000 active;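 active means GFP response versus DMSO above a set limit, roughly screen mean plus 3 SD, cut at about 180% in these data; inconclusive means fewer than 70 cells counted for a yeast strain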;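 further: median GFP fluorescence of the barcode-gated MEP2-GFP cells per well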
An asterisk follows results filed as active; ? = inconclusive; · = not tested or not shown; [ ] = dose if it differs, or a comment.

SMILES	T cell HTS	LAP4-GFP MLPCN	RPL19A TOR yeast	CIT2 TOR yeast	AGP1-GFP MLPCN	MEP2 TOR yeast
COCCNC(=O)c1cc2c(=O)n3cccc(C)c3nc2n(Cc2ccncc2)c1=N	229	?	?	?	?	?
O=C(COc1ccc(Br)cc1CO)N1CCCc2ccccc21	394	95	98	92	100	102
CCN(CC)S(=O)(=O)c1ccc(N2CCc3cc(OC)c(OC)cc3C2)nc1	269	101	106	103	104	100
Nc1nnc(-c2ccc(Cl)c([N+](=O)[O-])c2)s1	520	99	101	97	99	104
O=C(NCc1ccccn1)C(=O)NCC1OCCN1C(=O)c1ccc(Cl)cc1 (configuration not stated)	264	83	94	101	89	95
Cc1ccccc1CN(c1ccc(C(=O)NCc2cccnc2)cc1)S(C)(=O)=O	688	94	95	96	102	91
CCN(C(=O)CCS(=O)(=O)c1cccc2nonc12)c1ccc(F)cc1	380	89	97	99	97	99
C=CCNC(=S)Nc1sc2c(c1C(N)=O)CCCC2	47*	123	91	95	99	99
CCOc1cccc(/C=C(\C#N)C(=O)NC2CC2)c1	939	141	96	90	101	93
C/C(=N\NC(=O)COc1ccccc1-c1ccccc1)c1ccccn1	296	171*	90	105	95	93
Cc1onc(-c2ccccc2)c1C(=O)NC(=S)NNC(=O)c1ccco1	50	158*	98	84	96	105
Cc1onc(-c2c(F)cccc2Cl)c1C(=O)NC(C)c1ccccc1 (configuration not stated)	187	92	97	?	26	195*[may fluoresce violet]
CC1CCN(S(=O)(=O)c2cccc(-c3cn4cc(Cl)ccc4n3)c2)CC1	164	158*	93	87	98	93
CNS(=O)(=O)c1ccc(CCC(=O)N2CCOCC2)cc1	179	90	100	103	96	103
COc1ccccc1CNC(=O)C1CCN(S(=O)(=O)c2ccc3nc4c(c(C(=O)O)c3c2)CCCC4)CC1	339	50	35*[may fluoresce violet]	?	?	258*[may fluoresce violet]
C[C@]12C=CC(=O)C=C1CCC1C2CC[C@@]2(C)C1CCC21OCCO1 (some centres not stated)	246	89	98	105	94	91
CCCCNS(=O)(=O)c1ccc(OCC(=O)OC)cc1	6.7*	91	108	108	103	104
C/C(Cl)=C/CN1C(=O)C2C3C=CC(C3)C2C1=O (configuration not stated)	150	110	25*[may fluoresce violet]	?	?	247*[may fluoresce violet]
CCOC(=O)c1ccc(NC(=O)Nc2ncccc2C)cc1	321	99	111	81	93	101
Cc1ccc(NS(=O)(=O)c2cccc(C(=O)N3CCN(C(=O)c4ccco4)CC3)c2)cc1	308	109	102	94	109	102
C=CCNC(=O)C(C)Sc1ccc(Cl)cc1 (configuration not stated)	401	101	100	95	106	97
COc1ccc2nc(/C=N/NC(=O)CCCCCNC(=O)OC(C)(C)C)ccc2c1	336	108	62	?	?	204*[may fluoresce violet]
Cc1sc2ncnc(SCC(=O)NCC3CCCO3)c2c1C (configuration not stated)	178	98	95	100	89	110
CCCn1c(=N)c(C#N)cc2c(=O)n3ccccc3nc21	165	80	73	?	16	298*[may fluoresce violet]
CC(=O)c1cccc(NC(=O)CSc2nc(C3CC3)nc3ccccc23)c1	200	66	32*[may fluoresce violet]	?	?	173
SMILES	T cell HTS	LAP4-GFP MLPCN	RPL19A TOR yeast	CIT2 TOR yeast	AGP1-GFP MLPCN	MEP2 TOR yeast
CCN(CC)c1ccc(C2C(C(C)=O)C(=O)CC(C)(O)C2C(C)=O)cc1 (configuration not stated)	401	?	14*[may fluoresce violet]	?	?	249*[may fluoresce violet]
O=C(NCc1nnc(SCC(=O)N2CCN(c3ccccc3)CC2)o1)c1c(F)cccc1Cl	429	94	105	109	108	99
CN(C)S(=O)(=O)c1ccc(C(=O)NCCc2ccco2)cc1	66*	108	100	99	101	105
CN(C(=O)c1cccc(NC(=O)C2CCN(C(=O)OC(C)(C)C)CC2)c1)C1CCCCC1	281	98	96	89	96	97
O=C(Nc1c2c(nn1-c1ccccc1)CS(=O)C2)c1ccco1 (configuration not stated)	819	168*	77	82	113	90
CCc1ccc2c(c1)C1(NN=C(c3ccc(C)cc3)S1)C(=O)N2 (configuration not stated)	575	84	40*[may fluoresce violet]	?	15	92
CCN(CC)S(=O)(=O)c1ccc(N2CCN(C)CC2)c(NC(=O)c2cc(=O)c3ccccc3o2)c1	329	?	39*[may fluoresce violet]	?	?	?
C=CC[C@@H](CC(=O)OC(C)(C)C)C(=O)OC[C@H]1CCCN1C(=O)[C@@H](CC=C)CC(=O)NCCO	635	105	107	104	108	98
Cc1ccc(N(C(=O)CCCC(=O)Nc2ccccn2)C(C(=O)NC2CCCC2)c2ccc(O)cc2)cc1C (configuration not stated)	393	139	87	102	110	238*
COc1ccc(/C=N/NC(=O)C(C)n2cnc3ccccc3c2=O)cc1 (configuration not stated)	254	91	104	95	103	98
N#C/C(=C/c1ccc(N2CCOCC2)o1)c1ccc(Br)cc1	620	167*	100	102	100	113
COCCNC(=S)N(CCc1c(C)[nH]c2ccc(F)cc12)Cc1ccco1	221	103	97	91	97	116
C=CCn1c(SCC(=O)Nc2ccc(OC)cc2)nnc1-c1cnccn1	208	94	102	102	103	102
Cn1ncc(C(=O)N=S(C)(=O)c2ccccc2)c1[N+](=O)[O-] (configuration not stated)	153	110	95	98	105	96
CC(=O)NC1(C(F)(F)F)C(=O)Nc2c1c(=O)[nH]c(=O)n2CCc1ccccc1 (configuration not stated)	152	98	51	83	29	176*
COc1ccc(-c2cc(C(=O)O)c3ccccc3n2)c(OC)c1	360	98	99	106	102	101
CN1CCN(CC(=O)N2CCn3c4c(c5cc(C6CCCCC6)ccc53)CCCC42)CC1 (configuration not stated)	364	169*	91	89	99	104
